This is an account of results in ChEMBL document CHEMBL1134361, “C-Isoprenylation of flavonoids enhances binding affinity toward P-glycoprotein and modulation of cancer cell chemoresistance” (J Med Chem, 2001).

A short description of data set [1]: Hydrophobicity index was determined in C18 reverse phase silica gel 20 * 20 cm plates in methanol:water (8:2). The data set is classed as ADME.
The nature of data set [2]: Effect of Chrysin Alkylation on the Binding to PgP Cytosolic Domain. Type of data set: ADME. The method, boiled down:
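Recombinant Pgp C-terminal cytosolic domain NBD2 (0.5 µM) in 20 mM potassium phosphate pH 6.8 with 0.5 M NaCl, 20% glycerol and 0.01% heptylcarbamoyl glucoside, 25 °C. Ligand titrated in aliquots up to 20 µM. Tryptophan fluorescence (ex 295 nm, em 310–360 nm) integrated; inner-filter corrected with N-acetyltryptophanamide. Curve fit gave KD and percent maximal quenching.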

Data set [3] in a line: Partition coefficient (logP). The data set is classed as physicochemical. To be noted: octanol/water. The method, boiled down:
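Log P estimated by extrapolation from a log P vs R_M calibration curve built with quercetine and platanetine data.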

Data set [4] deals with K562. As to the kind of experiment: Relative daunomycin accumulation was determined in PgP-positive leukemic K562/R7 cells with daunomycin at a concentration of 10 uM. Type of data set: functional, Homo sapiens. The method, boiled down:
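K562/R7 human leukemic cells with high Pgp (1 million/mL RPMI 1640) incubated 1 h at 37 °C with 10 µM daunomycin (final), with or without 10 µM modulator. Cells washed three times in ice-cold PBS, kept on ice, intracellular drug fluorescence read by flow cytometry. Fluorescence shift expressed relative to that of 2 µM cyclosporin A reference. Duplicates, at least three experiments.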

Data set [5] in a line: Direct binding to PgP recombinant cytosolic domain was measured by percent maximal quenching of the intrinsic fluorescence. Type of data set: ADME. To be noted: cytosol. The procedure, abridged:
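Recombinant C-terminal cytosolic NBD2 of Pgp at 0.5 µM in 20 mM potassium phosphate pH 6.8 with 0.5 M NaCl, 20% glycerol and 0.01% heptylcarbamoyl glucopyranoside detergent, 25 °C. Excitation at 295 nm, emission scanned 310–360 nm and integrated, buffer-corrected. Ligand added stepwise up to 20 µM. Inner-filter correction used N-acetyltryptophanamide. Curve fitting gave K_D and percent maximal quenching.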

On to `CC(C)Oc1cc2oc(-c3ccccc3)cc(=O)c2c(O)c1C(C)C`, for which the Hydrophobicity index in data set [1] turned out to be 1.248. In data set [2], this compound gave a Kd of 280 nM. Besides, the logP in data set [3] stood at 6.6. The compound further had a Relative daunomycin accumulation in data set [4] of 0.29. Further, in data set [5], the “Delta Fmax” value was 44.5%.

As to `CC(C)=CCc1c(O)cc2oc(-c3ccccc3)cc(=O)c2c1O`, the Hydrophobicity index in data set [1] is reported as 0.812. Besides, binding in data set [2] was put at a Kd of 300 nM. This compound also had a logP in data set [3] of 6.15. The Relative daunomycin accumulation in data set [4] amounted to 0.83. In data set [5], the “Delta Fmax” value was found to be 83.4%.

`CC(C)=CCC/C(C)=C\Cc1c(O)cc2oc(-c3ccccc3)cc(=O)c2c1O` had a Hydrophobicity index in data set [1] of 1.288. In data set [2], this compound returned a Kd of 45 nM. Besides, the logP in data set [3] was determined as 6.64. In data set [4], this compound gave a Relative daunomycin accumulation of 0.81. For the same compound, the “Delta Fmax” value in data set [5] was found to be 48.2%.

In data set [1], `Cc1c(O)cc2oc(-c3ccccc3)cc(=O)c2c1O` gave a Hydrophobicity index of 0.512. In addition, the affinity in data set [2], expressed as Kd, was 3100 nM. In data set [3], this compound registered a logP of 5.85. Besides, the Relative daunomycin accumulation in data set [4] is 0.2. In addition, the “Delta Fmax” value in data set [5] was 46.6%.

Take `CC(C)=CCc1c(O)cc(O)c2c(=O)cc(-c3ccccc3)oc12`: the Hydrophobicity index in data set [1] worked out at 0.853. In data set [2], this compound had a Kd of 280 nM. Besides, the logP in data set [3] came to 6.2. For the same compound, the Relative daunomycin accumulation in data set [4] was 1.52. Also, in data set [5], the “Delta Fmax” value is 81%.

With `CC(C)=CCC/C(C)=C\Cc1c(O)cc(O)c2c(=O)cc(-c3ccccc3)oc12`, in data set [1], the Hydrophobicity index was found to be 1.35. In data set [2], the Kd stood at 25 nM. Moreover, the logP in data set [3] worked out at 6.71. The Relative daunomycin accumulation in data set [4] was 0.9. Moreover, in data set [5], the “Delta Fmax” value came to 67%.

`COc1cc2oc(-c3ccccc3)cc(=O)c2c(O)c1C` returned a Hydrophobicity index in data set [1] of 0.842. The same compound displayed a Kd in data set [2] of 1300 nM. In addition, the logP in data set [3] came to 6.18. The compound also showed a Relative daunomycin accumulation in data set [4] of 0.3. Also, the “Delta Fmax” value in data set [5] turned out to be 57.3%.

As for `O=c1cc(-c2ccccc2)oc2cc(OCc3ccccc3)cc(O)c12`, in data set [1], the Hydrophobicity index is given as 1.076. In data set [2], this compound displayed a Kd of 68 nM. Moreover, in data set [3], the logP was 6.42. Also, the Relative daunomycin accumulation in data set [4] is listed as 0.27. In data set [5], the “Delta Fmax” value came out at 29.3%.

Compound `O=c1cc(-c2ccccc2)oc2cc(O)cc(O)c12` [CHRYSIN] returned a Hydrophobicity index in data set [1] of 0.358. Also, the Kd in data set [2] came to 13100 nM. For the same compound, in data set [3], the logP is 5.7. The Relative daunomycin accumulation in data set [4] came out at 0.2. The “Delta Fmax” value in data set [5] is listed as 94.6%.

For `O=c1cc(-c2ccccc2)oc2c(Cc3ccccc3)c(O)cc(O)c12`, the Hydrophobicity index in data set [1] is reported as 0.754. In data set [2], this compound returned a Kd of 990 nM. In data set [3], the lipophilicity (logP) came out at 6.1. Also, the Relative daunomycin accumulation in data set [4] is 0.25. The “Delta Fmax” value in data set [5] is on record as 99.1%.

Take `CC(C)Oc1cc(O)c2c(=O)cc(-c3ccccc3)oc2c1`: in data set [1], the Hydrophobicity index is listed as 0.898. The compound also registered an equilibrium dissociation constant (Kd) in data set [2] of 1320 nM. The same compound showed a logP in data set [3] of 6.24. This compound also gave a Relative daunomycin accumulation in data set [4] of 0.3. Besides, the “Delta Fmax” value in data set [5] is given as 53.2%.

`O=c1cc(-c2ccccc2)oc2cc(O)c(Cc3ccccc3)c(O)c12` registered a Hydrophobicity index in data set [1] of 0.754. In addition, binding in data set [2] was put at a Kd of 340 nM. In addition, the logP in data set [3] was found to be 6.1. This compound also displayed a Relative daunomycin accumulation in data set [4] of 0.09. Besides, the “Delta Fmax” value in data set [5] was determined as 72.4%.

`O=c1cc(-c2ccccc2)oc2c(Cc3ccccc3)c(O)c(Cc3ccccc3)c(O)c12`: the Hydrophobicity index in data set [1] was 1.06. This compound showed a Kd in data set [2] of 36 nM. In data set [3], this compound displayed a logP of 6.41. Moreover, in data set [4], the Relative daunomycin accumulation is 0.39. Further, the “Delta Fmax” value in data set [5] was 40.9%.

In data set [1], `COc1cc(O)c2c(=O)cc(-c3ccccc3)oc2c1` [TECHTOCHRYSIN] yielded a Hydrophobicity index of 0.719. Besides, binding in data set [2] was put at a Kd of 6300 nM. In data set [3], this compound displayed a logP of 6.06. The Relative daunomycin accumulation in data set [4] came to 0.23. Besides, in data set [5], the “Delta Fmax” value amounted to 68.1%.

Regarding `CC(C)Oc1c(C(C)C)c(O)c2c(=O)cc(-c3ccccc3)oc2c1C(C)C`, the Hydrophobicity index in data set [1] is 1.479. The Kd in data set [2] worked out at 33 nM. In data set [3], this compound yielded a logP of 6.84. The Relative daunomycin accumulation in data set [4] is 0.29. For the same compound, the “Delta Fmax” value in data set [5] was determined as 38.4%.

In data set [1], `CC(C)c1c(O)cc2oc(-c3ccccc3)cc(=O)c2c1O` came in with a Hydrophobicity index of 0.608. Moreover, the Kd in data set [2] worked out at 210 nM. In addition, the logP in data set [3] was found to be 5.95. The compound further registered a Relative daunomycin accumulation in data set [4] of 0.24. In data set [5], the “Delta Fmax” value amounted to 39%.

`CC(C)=CCc1c(O)c(CC=C(C)C)c2oc(-c3ccccc3)cc(=O)c2c1O`: the Hydrophobicity index in data set [1] is on record as 1.296. Also, the Kd in data set [2] worked out at 15 nM. For the same compound, the logP in data set [3] was determined as 6.56. The Relative daunomycin accumulation in data set [4] turned out to be 0.84. Also, the “Delta Fmax” value in data set [5] is on record as 21.5%.

In general, Kd refers to a measure of binding affinity in units of concentration. Lower therefore signals tighter binding. Usually logP stands for a log measure of how a compound divides between an organic and an aqueous phase. Low readings indicate lower lipophilicity, high ones higher lipophilicity.
